Assay results taken from ChEMBL document CHEMBL1153445, “Alkenyl substituted bicyclic nucleoside analogues retain nanomolar potency against Varicella Zoster Virus” (Bioorg Med Chem, 2009).

Legend:
[1] = Cytotoxicity against human HEL cells; format: cell-based; conditions: for MCC: read-out: MIC
Human alphaherpesvirus 3 [2] = experiment: Antiviral activity against Varicella Zoster virus Oka infected in HEL cells assessed as reduction in viral plaque formation after 5 days; format: functional, organism-based; conditions: Human alphaherpesvirus 3, Oka, 120 h
Outline: (§1)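 Confluent HEL cell monolayers infected with 20 PFU VZV per well; after 1–2 h adsorption, residual virus removed and cells incubated in MEM with 2% inactivated FCS, 1% L-glutamine, 0.3% sodium bicarbonate plus graded compound concentrations.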

[3] = Inhibition of Varicella Zoster virus thymidine kinase-mediated [3H]thymidine phosphorylation; set-up: species or system Human alphaherpesvirus 3
Human alphaherpesvirus 3 [4] = experiment: Antiviral activity against Varicella Zoster virus YS infected in HEL cells assessed as reduction in viral plaque formation after 5 days; format: functional, organism-based; conditions: Human alphaherpesvirus 3, YS, 120 h; outline: as §1

Row | Structure (SMILES) | EC50 (Human alphaherpesvirus 3 [2]) [µM] | IC50 [3] [µM] | EC50 (Human alphaherpesvirus 3 [4]) [µM] | CC50 [1] [µM] | MCC [1] [µM]
1 | CC/C=C/c1ccc(-c2cc3cn([C@H]4C[C@H](O)[C@@H](CO)O4)c(=O)nc3o2)cc1 | 0.0006 | 2.4 | 0.007 | > 200 | ≥ 5
2 | CCCCCc1ccc(-c2cc3cn([C@H]4C[C@H](O)[C@@H](CO)O4)c(=O)nc3o2)cc1 [CF1743] |  |  |  |  | ≥ 50
3 | C/C=C/c1cccc(-c2cc3cn([C@H]4C[C@H](O)[C@@H](CO)O4)c(=O)nc3o2)c1 | 13 | 2.6 | 58 | > 200 | > 200
4 | CCC/C=C/c1ccc(-c2cc3cn([C@H]4C[C@H](O)[C@@H](CO)O4)c(=O)nc3o2)cc1 | 0.0003 | 2.3 | 0.0008 | > 200 | > 5
5 | CCCCc1ccc(-c2cc3cn([C@H]4C[C@H](O)[C@@H](CO)O4)c(=O)nc3o2)cc1 |  |  |  |  | ≥ 50
6 | CCC/C=C/c1cccc(-c2cc3cn([C@H]4C[C@H](O)[C@@H](CO)O4)c(=O)nc3o2)c1 | 1.1 | 397 | 1.3 | > 200 | ≥ 200
7 | CCCc1ccc(-c2cc3cn([C@H]4C[C@H](O)[C@@H](CO)O4)c(=O)nc3o2)cc1 |  |  |  |  | ≥ 50
8 | CC/C=C/c1ccccc1-c1cc2cn([C@H]3C[C@H](O)[C@@H](CO)O3)c(=O)nc2o1 | 33 | 3.8 |  | 102 | 400

Second part, led by results:

Row | EC50 (Human alphaherpesvirus 3 [2]) [µM] | IC50 [3] [µM] | EC50 (Human alphaherpesvirus 3 [4]) [µM] | Structure (SMILES) | CC50 [1] [µM] | MCC [1] [µM]
9 | 0.004 | 1.9 | 0.004 | C/C=C/c1ccc(-c2cc3cn([C@H]4C[C@H](O)[C@@H](CO)O4)c(=O)nc3o2)cc1 | > 200 | ≥ 50
10 | 12 | 0.31 |  | C/C=C/c1ccccc1-c1cc2cn([C@H]3C[C@H](O)[C@@H](CO)O3)c(=O)nc2o1 | 103 | 400
11 | 8.4 | 119 |  | CCC/C=C/c1ccccc1-c1cc2cn([C@H]3C[C@H](O)[C@@H](CO)O3)c(=O)nc2o1 | 41 | 80
12 | 1.9 | 23 | 2.3 | CC/C=C/c1cccc(-c2cc3cn([C@H]4C[C@H](O)[C@@H](CO)O4)c(=O)nc3o2)c1 | 68 | ≥ 20
